Experiments:
[1] = target: T1, Indoleamine 2,3-dioxygenase 1 (Homo sapiens, UniProt P14902)
[2] = target: Tryptophan 2,3-dioxygenase (Mus musculus, UniProt P48776); assay: Inhibition of mouse recombinant TDO expressed in mouse P815B cells assessed as blockade of tryptophan degradation by HPLC; assay type: cell-based
[3] = Cytotoxicity against mouse P815B cells expressing mouse recombinant IDO by MTT assay; assay type: cell-based; settings: read-out: LD50 (the source's name)
How it was run: (§1)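 Cells (2 × 10⁵/well) incubated 8 h at 37 °C in HBSS with 80 μM L-Trp and compound titrated 0.312–80 μM or 1.56–400 μM. Supernatant was removed; the remaining cells received culture medium (Iscove, 10% FCS, amino acids) plus MTT for 3-4 h at 37 °C.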

[4] = (§2) Cytotoxicity against HEK293 cells expressing human recombinant IDO by MTT assay; assay type: cell-based; settings: human, HEK293 cells expressing human recombinant IDO; read-out: LD50 (the source's name)
How it was run: as §1

[5] = Cytotoxicity against mouse P815B cells expressing mouse recombinant TDO by MTT assay; assay type: cell-based; settings: for CC50: mouse, P815B cells expressing mouse recombinant TDO, read-out: LD50 (the source's name)
How it was run: as §1

[6] = target: Indoleamine 2,3-dioxygenase 1 (Mus musculus, UniProt P28776); assay: Inhibition of mouse recombinant IDO expressed in mouse P815B cells assessed as blockade of tryptophan degradation by HPLC; assay type: cell-based
[7] = target: T1, Indoleamine 2,3-dioxygenase 1; assay: Inhibition of human recombinant IDO expressed in HEK293 cells assessed as blockade of tryptophan degradation by HPLC; assay type: cell-based
HEK293 = assay: as §2; assay type: cell-based; settings: Homo sapiens, HEK293
How it was run: as §1

Chain of Tryptophan 2,3-dioxygenase (P48776 whole entry): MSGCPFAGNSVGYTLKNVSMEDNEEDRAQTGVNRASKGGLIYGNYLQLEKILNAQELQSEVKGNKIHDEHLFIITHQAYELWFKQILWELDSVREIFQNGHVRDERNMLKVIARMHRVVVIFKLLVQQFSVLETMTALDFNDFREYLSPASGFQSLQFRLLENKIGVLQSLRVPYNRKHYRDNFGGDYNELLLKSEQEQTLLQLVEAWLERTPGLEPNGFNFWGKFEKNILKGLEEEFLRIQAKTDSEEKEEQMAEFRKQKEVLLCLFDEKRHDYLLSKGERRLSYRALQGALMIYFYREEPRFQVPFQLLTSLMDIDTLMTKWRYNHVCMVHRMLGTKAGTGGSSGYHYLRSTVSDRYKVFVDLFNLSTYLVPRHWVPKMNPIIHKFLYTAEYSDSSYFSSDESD
Chain of Indoleamine 2,3-dioxygenase 1 (Mus musculus, UniProt P28776) (P28776 whole entry): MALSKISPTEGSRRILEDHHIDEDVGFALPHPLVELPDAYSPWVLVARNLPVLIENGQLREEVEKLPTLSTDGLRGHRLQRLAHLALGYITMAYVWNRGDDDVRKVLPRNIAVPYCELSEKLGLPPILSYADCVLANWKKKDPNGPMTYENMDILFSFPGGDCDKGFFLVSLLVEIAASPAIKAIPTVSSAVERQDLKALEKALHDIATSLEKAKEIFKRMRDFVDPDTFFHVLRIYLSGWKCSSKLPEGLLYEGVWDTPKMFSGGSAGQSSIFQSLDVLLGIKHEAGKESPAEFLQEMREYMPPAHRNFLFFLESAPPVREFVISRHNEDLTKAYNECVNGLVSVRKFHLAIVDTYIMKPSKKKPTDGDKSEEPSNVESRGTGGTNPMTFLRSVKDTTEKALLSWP
T1 sequence (P14902 whole entry): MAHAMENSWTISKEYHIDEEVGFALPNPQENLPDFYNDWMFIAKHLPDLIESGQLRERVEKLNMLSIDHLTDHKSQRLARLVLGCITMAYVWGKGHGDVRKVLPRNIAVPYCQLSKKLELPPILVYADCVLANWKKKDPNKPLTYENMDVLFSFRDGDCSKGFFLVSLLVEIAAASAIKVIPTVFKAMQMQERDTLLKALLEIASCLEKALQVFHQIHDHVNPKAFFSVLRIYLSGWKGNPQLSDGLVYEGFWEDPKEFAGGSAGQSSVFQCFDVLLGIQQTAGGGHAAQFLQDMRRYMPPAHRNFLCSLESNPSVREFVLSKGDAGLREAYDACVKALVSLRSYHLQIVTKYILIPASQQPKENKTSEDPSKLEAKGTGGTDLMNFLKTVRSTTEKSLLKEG

## Nc1ccccc1Oc1ccccc1
[1]; read-out: IC50
  IC50: > 1000 µM

## CCNc1ccc(O)c2ccccc12
[2]
  IC50: > 50 µM
[3]
  CC50: 400 µM
[4]
  CC50: 200 µM
[5]
  CC50: 50 µM

## CCCNc1ccc(O)c2ccccc12
[1]; read-out: IC50
  IC50: 4.5 µM
[3]
  CC50: 20 µM
[6]; p815b
  IC50: Not Active

## Oc1ccc(Cl)cc1Cc1cc(Cl)ccc1O [DICHLOROPHEN]
[3]
  CC50: 0.2 µM
[6]; p815b
  IC50: Not Active

## c1ccc(-c2cnn[nH]2)cc1
[2]
  IC50: > 400 µM
[3]
  CC50: > 80 µM
[4]
  CC50: > 400 µM
[5]
  CC50: > 400 µM
[6]; read-out: IC50
  IC50: 5 µM

## CNc1ccc(O)c2ccccc12
[1]; read-out: IC50
  IC50: 12.5 µM

## SC1Nc2cc(Cl)ccc2S1 (centres undefined)
[1]; read-out: IC50
  IC50: 50 µM

## NCCNc1ccc(O)c2ccccc12
[1]; read-out: IC50
  IC50: 44 µM

## O=C(c1ccccc1)c1ccccc1 [BENZOPHENONE]
[1]; read-out: IC50
  IC50: 1000 µM

## OC1Nc2ccccc2S1 (centres undefined)
[1]
  IC50: Not Active

## NCCCNc1ccc(O)c2ccccc12
[1]; read-out: IC50
  IC50: 5 µM

## COc1ccc(N)c2ccccc12
[1]; read-out: IC50
  IC50: 5.5 µM

## CC(C)(C)Nc1ccc(O)c2ccccc12
[1]; read-out: IC50
  IC50: 4 µM
[3]
  CC50: 20 µM
[6]; p815b
  IC50: Not Active

## CCN(CC)CCNc1ccc(O)c2ccccc12
[1]; read-out: IC50
  IC50: 3 µM

## CC1=C/C(=N\C(C)C)c2ccccc2C1=O
[1]; read-out: IC50
  IC50: 0.2 µM
[2]
  IC50: 6.3 µM
[3]
  CC50: 15 µM
[4]
  CC50: 50 µM
[5]
  CC50: 10 µM
[7]
  IC50: > 50 µM
[6]; read-out: IC50
  IC50: 4 µM

## CCC(CC)Nc1ccc(O)c2ccccc12
[1]; read-out: IC50
  IC50: 3.5 µM

## CN(C)CSC1Nc2ccccc2S1 (centres undefined)
[1]; read-out: IC50
  IC50: 50 µM

## Nc1ccc(Nc2ccccc2)cc1
[1]; read-out: IC50
  IC50: 400 µM

## Nc1ccc(O)c2ncccc12
[1]; read-out: IC50
  IC50: 3 µM
[2]
  IC50: 5 µM
[3]
  CC50: 2.5 µM
[5]
  CC50: 5 µM
[6]; read-out: IC50
  IC50: 1 µM

## CC(C)Nc1ccc(O)c2ncccc12
[1]; read-out: IC50
  IC50: 15 µM
[3]
  CC50: > 200 µM
[6]; p815b
  IC50: Not Active

## SC1Nc2ccccc2N1
[1]
  IC50: Not Active

## NCC(=O)Nc1ccc(O)c2ccccc12
[1]; read-out: IC50
  IC50: 105 µM

## Sc1nc(-c2ccccc2)cs1
[2]
  IC50: > 80 µM
[3]
  CC50: > 80 µM
[4]
  CC50: > 80 µM
[5]
  CC50: > 80 µM
[6]; read-out: IC50
  IC50: 20 µM

## Oc1ccc(NC2CCCCC2)c2ccccc12
[1]; read-out: IC50
  IC50: 15 µM

## Oc1ccc(O)c2ccccc12
[2]
  IC50: > 10 µM
[3]
  CC50: 40 µM
[4]
  CC50: 40 µM
[5]
  CC50: 10 µM

## CCNc1ccc(O)c2ncccc12
[1]; read-out: IC50
  IC50: 40 µM
[3]
  CC50: 20 µM
[6]; p815b
  IC50: Not Active

## CCC(CC)/N=C1/C=C(C2=C/C(=N\C(CC)CC)c3ccccc3C2=O)C(=O)c2ccccc21
[1]; read-out: IC50
  IC50: 0.52 µM
[2]
  IC50: > 50 µM
[3]
  CC50: 200 µM
[4]
  CC50: > 400 µM
[5]
  CC50: 100 µM
[7]
  IC50: 50 µM
[6]; read-out: IC50
  IC50: > 200 µM

## Oc1ccc(NCc2ccccc2)c2ccccc12
[1]; read-out: IC50
  IC50: 2.5 µM

## CC(C)Nc1ccc(O)c2ccccc12
[1]; read-out: IC50
  IC50: 2.5 µM
[2]
  IC50: > 15 µM
[3]
  CC50: > 80 µM
[4]
  CC50: 100 µM
[5]
  CC50: 15 µM
[7]
  IC50: 12.5 µM
[6]; read-out: IC50
  IC50: 30 µM

## CC(C)CNc1ccc(O)c2ccccc12
[1]; read-out: IC50
  IC50: 25 µM

## OC1Cc2ccccc2N1 (centres undefined)
[1]
  IC50: Not Active

## OC1c2ccccc2-c2ccccc21
[1]; read-out: IC50
  IC50: > 1000 µM

## N[C@@H](CO)C(=O)Nc1ccc(O)c2ccccc12
[1]; read-out: IC50
  IC50: 400 µM

## Cn1cc(C[C@H](N)C(=O)O)c2ccccc21 [(L)-1-METHYLTRYPTOPHAN]
[2]
  IC50: > 400 µM
[3]
  CC50: > 1000 µM
[4]
  CC50: > 400 µM
[5]
  CC50: > 400 µM

## CSC1Nc2ccccc2S1 (centres undefined)
[1]
  IC50: Not Active

## OC1Nc2ccccc2N1
[1]
  IC50: Not Active

## O=C1c2ccccc2-c2ccccc21
[1]; read-out: IC50
  IC50: > 200 µM

## CC(C)/N=C1/C=C(C2=C/C(=N\C(C)C)c3ccccc3C2=O)C(=O)c2ccccc21
[1]; read-out: IC50
  IC50: 0.45 µM
[2]
  IC50: > 50 µM
[3]
  CC50: 50 µM
[4]
  CC50: 50 µM
[5]
  CC50: 100 µM
[7]
  IC50: 25 µM
[6]; read-out: IC50
  IC50: > 50 µM

## c1cc(-c2cnn[nH]2)ccn1
[1]; read-out: IC50
  IC50: 5 µM
[3]
  CC50: 200 µM
[6]; p815b
  IC50: Not Active

## CN1c2ccccc2SC1S (centres undefined)
[1]
  IC50: Not Active

## CN(C)c1ccc(O)c2ccccc12
[1]; read-out: IC50
  IC50: 1000 µM

## C[C@@H](N)C(=O)Nc1ccc(O)c2ccccc12
[1]; read-out: IC50
  IC50: 90 µM

## Oc1cccc2cccnc12 [OXYQUINOLINE]
[1]; read-out: IC50
  IC50: 750 µM

## O=C(Nc1ccc(O)c2ccccc12)[C@@H]1CCCN1
[1]; read-out: IC50
  IC50: 200 µM

## Nc1ccc(O)c2ccccc12
[1]; read-out: IC50
  IC50: 6 µM
[3]
  CC50: 2 µM
[6]; p815b
  IC50: Not Active

## Oc1cccc2[nH]c3ccccc3c12
[1]; read-out: IC50
  IC50: 400 µM

## C[C@H](N)C(=O)Nc1ccc(O)c2ccccc12
[1]; read-out: IC50
  IC50: 60 µM

## c1cncc(-c2c[nH]nn2)c1
[1]; read-out: IC50
  IC50: 680 µM

## SC1Nc2ccccc2S1 (centres undefined)
[1]; read-out: IC50
  IC50: 50 µM
[2]
  IC50: > 80 µM
[3]
  CC50: > 80 µM
HEK293
  LD50: > 80 µM
[5]; Mus musculus, P815B
  LD50: > 80 µM
[7]
  IC50: 7 µM
[6]; read-out: IC50
  IC50: 20 µM

## CN(C)CSc1nc(-c2ccccc2)cs1
[1]; read-out: IC50
  IC50: > 1000 µM

## Nc1nc(-c2ccccc2)cs1
[1]; read-out: IC50
  IC50: 1000 µM

## O=C(c1ccccc1)c1cccc(O)c1
[1]; read-out: IC50
  IC50: 500 µM

## OCCOc1ccc(O)c2ccccc12
[1]; read-out: IC50
  IC50: 12.5 µM

## Nc1ccc2c(c1)SC(S)N2 (centres undefined)
[1]
  IC50: Not Active

## NC1Nc2ccccc2S1 (centres undefined)
[1]
  IC50: Not Active
